High-throughput results as filed in PubChem BioAssay.
Rows were chosen to be rich in hits. Some 2.5% of all compounds tested hit in one or more screens of this group.
HIV Env fusion – inhibitors of HIV-1 Env-driven cell-cell fusion, primary screen, HeLa-JRFL effector, CEM21 target cells, luciferase; inhibition, % at 12.3 µM; hit rate 1.1% among 360,000;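 active means mean replicate inhibition score of at least 50 and every replicate individually at or above 50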;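 further: 0% = plate neutral controls and 100% = maraviroc near 300 nM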
PAX8 reporter – inhibitors of PAX8-driven TPO luciferase reporter, primary screen, RMG-I cells, single concentration; SteadyGlo, 24 h; inhibition, % at 12.6 µM; hit rate 1.2% among 360,000;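 active means mean replicate inhibition at least 60% with every replicate also reaching 60%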;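 further: luciferase light reporting Pax8 driven TPO promoter activity; plate controls were median of neutral control wells for no effect and mitoxantrone controls for full effect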
N-glyco inh – increase of ERlucT glycosylation luciferase signal, primary screen, N-linked glycosylation inhibitor project, D54 ERlucT cells, luminescence, set 2; D54 ERlucT glycosylation luciferase reporter, 24 h; percent of 100 nM tunicamycin response; reporter increase, % at 12.5 µM; hit rate 0.23% among 360,000; AID 588692, 2011;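 active means mean luciferase reporter signal, scaled so untreated is 0 and the glycosylation-blocking control 100, at or above a set limit in every replicate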;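 further: luciferase carries N-glycosylation sites so blocking glycosylation raises the light; 0% = median of neutral control wells and 100% = median of 100 nM tunicamycin wells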
EWS-Fli inh – EWS/Fli-driven NR0B1 reporter inhibitors, primary screen, A673 cells, NR0B1 luciferase, luminescence, MLPCN library. viability-normalised. inhibition, % at 12.6 µM. hit rate 0.67% among 350,000. AID 651661, 2012;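 active means mean inhibition of at least 50% after viability correction, with every replicate also passing that limit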;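 further: firefly luciferase signal divided by Alamar Blue viability fluorescence both relative to DMSO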
AF4-AF9 inh – inhibitors of AF4 peptide binding to AF9, primary screen, biochemical, AlphaScreen, biotin-AF4 peptide, FLAG-AF9, single point; Protein AF-9 (Homo sapiens), P42568; inhibition, % at 10 µM; hit rate 0.47% among 350,000; AID 651704, 2012;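 active means every replicate reaching a set inhibition limit, whatever the replicate mean, cut at about 25% in these data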;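 further: 0% = plate neutral control median and 100% = total signal loss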
Target sequence (P42568 whole entry, looked up): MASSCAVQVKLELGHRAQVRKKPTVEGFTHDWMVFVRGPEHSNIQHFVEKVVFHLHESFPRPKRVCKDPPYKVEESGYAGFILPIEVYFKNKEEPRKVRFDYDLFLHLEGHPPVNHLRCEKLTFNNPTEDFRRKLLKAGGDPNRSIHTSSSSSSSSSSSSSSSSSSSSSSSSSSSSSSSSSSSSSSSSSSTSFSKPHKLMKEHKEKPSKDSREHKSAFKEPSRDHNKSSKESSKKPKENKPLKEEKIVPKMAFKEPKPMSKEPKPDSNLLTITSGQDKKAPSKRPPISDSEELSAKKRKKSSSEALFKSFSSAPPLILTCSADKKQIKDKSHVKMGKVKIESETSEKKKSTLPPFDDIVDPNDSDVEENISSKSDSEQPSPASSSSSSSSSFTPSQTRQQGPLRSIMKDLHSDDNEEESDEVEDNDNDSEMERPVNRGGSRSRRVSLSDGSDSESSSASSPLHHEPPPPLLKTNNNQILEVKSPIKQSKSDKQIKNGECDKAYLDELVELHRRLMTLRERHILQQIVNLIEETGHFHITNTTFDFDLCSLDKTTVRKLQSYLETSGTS
FN deposition inh – inhibitors of fibronectin matrix deposition, primary screen, AH1F cells, Alexa488-fibronectin fluorescence, plate reader; AH1F fibroblasts, overnight; AID 743247, 2014; hit rate 0.086% among 350,000; inhibition, % at 12.6 µM;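 active means mean inhibition across replicates of 30% or more, regardless of how many single replicates reach that level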;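 further: positive control wells lacked labelled fibronectin entirely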
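Material: AH1F fibroblast monolayer depositing Alexa488-labelled fibronectin into matrix | Input: 10000 AH1F cells/well | Medium: DMEM plus 2% serum, read in PBS | Reagent: Alexa488-fibronectin, 24 nM final in well | Compound dosing: One dose per compound, pinned | Schedule: 1 h adhesion, overnight exposure | Measured by: Fluorescence at 485 nm excitation, 525 nm emission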
* = called active by the depositor; i = inactive; u = inconclusive; x = not tested or not shown; ! = not active in a repeat; [ ] = remark or other dose.

SMILES	HIV Env fusion	PAX8 reporter	N-glyco inh	EWS-Fli inh	AF4-AF9 inh	FN deposition inh
COC(=O)c1cccc(NC(=O)/C=C/c2ccc([N+](=O)[O-])cc2)c1	8.7	-44.2	-0.2	69.8*	-2.1	3.1
COc1ccc(S(=O)(=O)N(C)C[C@@H]2Oc3ccc(NC(=O)CCCN(C)C)cc3CC(=O)N([C@H](C)CO)C[C@@H]2C)cc1	x	-17.6	x	4.7	-1.7	3.8
Cc1ccccc1COC[C@H](CC(C)C)N1CCN(C(=O)c2cccc(C(F)(F)F)c2)CCC1=O	72.0*	16.2	-4.4	-3.8	0.6	0.3
COc1ccc(S(=O)(=O)Nc2ccc3c(c2)CC(=O)N([C@@H](C)CO)C[C@@H](C)[C@@H](CN(C)Cc2ccc(C(F)(F)F)cc2)O3)cc1	31.1[16.7 µM]	18.7	x	8.6	-1.4	-5.1
COC(=O)C1=C(N)Oc2cc(N(C)C)ccc2C1c1ccccc1OC (stereo not given)	61.0*	x	12.1	x	x	1.2
Nc1nc(Cl)cc(N2CCC(c3cc(-c4ccc(Cl)cc4Cl)n[nH]3)CC2)n1	101.5*	23.0	2.3	x	x	-2.3
COc1ccc(NC(=O)Nc2ccc3c(c2)C(=O)N([C@@H](C)CO)C[C@H](C)[C@H](CN(C)S(=O)(=O)c2ccc(C)cc2)O3)cc1	78.5*[16.7 µM]	-11.5	x	9.8	0.1	x
COc1ccc(-c2nnn(CC(=O)N(Cc3cccs3)C(C)C(=O)NC3CCCC3)n2)cc1OC (stereo not given)	78.2*	x	3.3	x	x	-5.7
CS(=O)(=O)c1sc(C#N)c2c1C(=O)CC(c1ccccc1)C2 (stereo not given)	-10.3	131.1*	-18.7	42.2	x	37.1*
C[C@@H]1CN([C@H](C)CO)C(=O)c2cccc(NS(=O)(=O)c3cn(C)cn3)c2O[C@@H]1CN(C)Cc1ccc(C(=O)Nc2ccccc2N)cc1	x	-29.1	x	-11.5	4.5	-6.7
C[C@H](CO)N1C[C@H](C)[C@H](CN(C)S(=O)(=O)c2ccc(Cl)cc2)OCCCC[C@H](C)Oc2ccc(NS(=O)(=O)c3cccs3)cc2C1=O	-155.3[16.7 µM]	66.8*	x	6.1	1.6	4.6
CCCC1C(=O)Nc2ccccc2N1C(=O)c1ccc(C(C)(C)C)cc1 (stereo not given)	62.2*	-9.1	-3.0	11.4	11.2	2.4
COCCNc1nc(Oc2ccc(NC(C)=O)cc2)c2sc(-c3ccccc3)cc2n1	-28.6	-47.0	-6.9	-9.5	3.3	-9.6
CO[C@H](CN(C)S(=O)(=O)c1cccc(Cl)c1)[C@H](C)CN([C@H](C)CO)S(=O)(=O)c1cccc(Cl)c1	x	x	x	17.5	-4.0	0.7
C=CCNc1nc2cc(-c3ccccc3C)sc2c(=O)n1C	27.0	-9.9	18.6	63.1*	-3.5	4.1
CCOC(=O)c1cnc2ccc(OC)cc2c1Nc1ccc2c(c1)OCCO2	x	x	-0.9	x	x	x
CC(=O)Nc1ccc2c(c1)C(=O)N(C)C[C@@H](C)[C@@H](CN(C)C(=O)OC(C)(C)C)O2	x	x	x	x	x	-5.3
COc1ccc(CC(N)c2csc(NC(=O)Nc3ccc(F)cc3)n2)cc1 (stereo not given)	37.1	-21.4	-4.1	-0.8	2.3	2.0
COc1ccc(CN(C)C[C@H]2OCCCC[C@H](C)Oc3ccc(NC(=O)Nc4cccc5ccccc45)cc3C(=O)N([C@@H](C)CO)C[C@H]2C)cc1	4.2[16.7 µM]	19.2	x	44.8	-6.8	x
O=C(N/N=C/c1cccnc1)c1ccccc1OCc1ccc(Br)cc1	15.8	18.7	3.2	-2.6	0.3	7.5
C[C@@H]1CCCCO[C@H](CN(C)C(=O)Nc2ccccc2)[C@@H](C)CN([C@@H](C)CO)C(=O)c2cc(NC(=O)C3CCCCC3)ccc2O1	-67.2[16.7 µM]	-8.6	x	-6.9	3.8	-7.2
C=CCN(CC=C)Cc1cc(=O)n2c(-c3ccccc3)csc2n1	-0.2	-1.9	-2.0	0.7	48.7*	-7.0
COc1ccc(NC(=O)Nc2ccc3c(c2)CC(=O)N([C@H](C)CO)C[C@H](C)[C@@H](CN(C)Cc2ccc(-c4ccccc4)cc2)O3)cc1	19.7[16.7 µM]	68.2*	x	14.9	-0.3	x
Nc1nc(NCc2ccccc2)nc(NCc2ccccc2)c1[N+](=O)[O-]	9.6	2.1	-4.4	x	x	-5.1
C[C@H]1CCCCO[C@@H](CN(C)C(=O)Nc2ccc(C(F)(F)F)cc2)[C@@H](C)CN([C@@H](C)CO)C(=O)c2cc(NS(=O)(=O)c3cn(C)cn3)ccc2O1	22.0[16.7 µM]	90.6*	x	27.8	1.3	-7.2
SMILES	HIV Env fusion	PAX8 reporter	N-glyco inh	EWS-Fli inh	AF4-AF9 inh	FN deposition inh
C[C@@H]1CCCCO[C@H](CN(C)Cc2ccccc2)[C@@H](C)CN([C@H](C)CO)C(=O)c2cc(NC(=O)Nc3ccc(C(F)(F)F)cc3)ccc2O1	4.0[16.7 µM]	6.7	x	-7.7	-2.0	-3.3
O=C(N/N=C/c1ccc(N2CCCC2)c([N+](=O)[O-])c1)c1cccnc1	-1.7	-35.3	0.3	-0.9	-0.9	31.2*
C[C@H](CO)N1C[C@H](C)[C@H](CN(C)C(=O)c2ccccc2)OCc2ccccc2-c2c(n(C)c3ccccc23)C1=O	57.5*	-0.4	1.8	-0.5	1.0	-3.9
C[C@@H]1CN([C@H](C)CO)S(=O)(=O)c2ccc(C3=CCCC3)cc2O[C@@H]1CN(C)Cc1ccccc1	u	x	x	-0.6	7.9	x
COc1ccccc1-c1cn(CC[C@H]2CC[C@@H](NC(=O)c3cnccn3)[C@@H](CO)O2)nn1	x	x	x	x	x	2.4
Cc1ccccc1-c1ccc(C2[C@@H]3CN(C(=O)Cc4ccccc4)C[C@H]2N3)cc1 (stereo not given in full)	x	33.1	x	55.8*!	2.2	-2.8
O=C(C(Cc1ccccc1)NS(=O)(=O)c1cccc2cccnc12)N1CCc2ccccc21 (stereo not given)	55.1*	11.6	-5.5	3.8	-3.1	14.8
C[C@H](O)C#Cc1cnc2c(c1)C(=O)N([C@@H](C)CO)C[C@H](C)[C@@H](CN(C)Cc1ccc(-c3ccccc3)cc1)O2	11.7[16.7 µM]	35.8	x	20.2	8.6	10.1
COc1ccc(-c2ccc(C3[C@@H]4CN(S(=O)(=O)c5cccc(C)c5)C[C@H]3N4)cc2)cc1 (stereo not given in full)	x	-3.6	x	-5.4	-4.0	1.9
COc1ccccc1NC(=O)CNC(c1ccccc1)c1ccccc1	22.0	-5.7	-2.3	2.8	-1.5	4.2
CC1CCCC/C1=N/Nc1ccc([N+](=O)[O-])cc1[N+](=O)[O-] (stereo not given)	x	x	2.3	x	x	x
CC(C1CC1)N(Cc1ccccc1)C(=S)Nc1cccc(C(F)(F)F)c1 (stereo not given)	x	118.1*	-1.9	3.4	-4.6	-9.7
COc1ccc(COC(=O)NC2CCN(S(=O)(=O)c3ccc(OC)cc3)CC2)cc1	56.3*	x	-6.9	x	x	-9.8
